The values that follow come from the array DNA melting data of Ke et al. (doi:10.1101/2024.01.08.574731).

The nature of data set [1]: melting temperature; fluorescence melt of hairpins on a sequencing array, two-state fit, raised by 9.35 °C to match UV melts. As to conditions: sodium 0.088 M. In a few lines: (§1)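 Melting temperature and folding enthalpy were obtained by bootstrapped two-state fitting. Fits used Cy3 fluorescence of library hairpins with annealed Cy3 and quencher oligos on a sequenced MiSeq flow cell, imaged in 50 mM Na-HEPES pH 8.0, 25 mM NaCl in 2.5 °C steps up to 60 °C and normalised to pre-quench Cy3 and control constructs. Four replicates were combined by inverse-variance weighting, and fitted temperatures were raised by 9.35 °C to match UV melts.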

Data set [2] can be described thus: folding enthalpy; higher = less favourable; fluorescence melt of hairpins on a sequencing array, two-state fit. Particulars: sodium 0.088 M. In a few lines:
as §1

With GACGTGAAAACGTC (((((....))))), in data set [1], the Tm worked out at 61.8 °C. Moreover, the folding enthalpy in data set [2] is -32.7 kcal/mol.

For the sequence GCGACGGTCGC ((((...)))), in data set [1], the Tm is 48.7 °C. Besides, in data set [2], the folding enthalpy was -28.4 kcal/mol.

In the case of GTCAACGAAAGTTGAC ((((((....)))))), the Tm in data set [1] was determined as 68.9 °C. For the same sequence, the folding enthalpy in data set [2] was -37.4 kcal/mol.

As to GATCGCTATCGCGATC ((((((....)))))), the Tm in data set [1] is 67.1 °C. Further, the folding enthalpy in data set [2] was -36.9 kcal/mol.

As for GGGCACGGAAACACGCCC ((((..(....)..)))), the Tm in data set [1] is 46.2 °C. Also, the folding enthalpy in data set [2] was -30.7 kcal/mol.

Regarding GGCGTCGAAAGACATGCC ((((((....)))..))), the Tm in data set [1] was 53 °C. In data set [2], the folding enthalpy was -23.1 kcal/mol.

On to GATCATCCCCATGATC ((((((....)))))), for which the Tm in data set [1] was 46.2 °C. For the same sequence, the folding enthalpy in data set [2] is -34.9 kcal/mol.

Regarding GACACAGGAAACTGTACC (..((((....))))..), the Tm in data set [1] was 25.1 °C. Moreover, the folding enthalpy in data set [2] was -11.1 kcal/mol.

Take GGATCGGCGAAAGCCTCC (((..(((....)))))): the Tm in data set [1] was 28.4 °C. Besides, the folding enthalpy in data set [2] is -11.1 kcal/mol.

Consider GATCCTCAATAGGATC ((((((....)))))), for which, in data set [1], the Tm is 49.5 °C. Moreover, the folding enthalpy in data set [2] was -34.2 kcal/mol.

As for GTCGACGAAAGTCCTGAC ((((((....)))..))), in data set [1], the Tm stood at 31.6 °C. Further, in data set [2], the folding enthalpy is -12.9 kcal/mol.

Regarding GCGAGGCGAAAGCGGCGC (((..((....))..))), the Tm in data set [1] came out at 66.8 °C. Moreover, the folding enthalpy in data set [2] was -38.1 kcal/mol.

In the case of GCTCAGCGAAAGCTTAGC (((.(((....))).))), the Tm in data set [1] was 49.4 °C. In data set [2], the folding enthalpy was -44.9 kcal/mol.

As for GGGCCTGGAAACAGGCTC (.(((((....))))).), the Tm in data set [1] came to 61.6 °C. Moreover, the folding enthalpy in data set [2] was -15.9 kcal/mol.

For GGCATCCGAAAGGAGGCC (((.(((....))).))), the Tm in data set [1] is 69.3 °C. In data set [2], the folding enthalpy is -38.2 kcal/mol.

For the sequence GGAGGTGGAAACACTTCC (((.(((....))).))), the Tm in data set [1] was determined as 48.2 °C. Also, the folding enthalpy in data set [2] was -35.2 kcal/mol.

In the case of GGGTAACGAAAGTTCCCC (((.(((....))).))), in data set [1], the Tm was 50.6 °C. Besides, the folding enthalpy in data set [2] was -27.4 kcal/mol.

As to GTCCTGGGAAACCAGGGC (.(((((....))))).), the Tm in data set [1] turned out to be 56.9 °C. In data set [2], the folding enthalpy was -35.5 kcal/mol.

In the case of GTTGCCGGAAACGGCGAC ((.((((....)))).)), in data set [1], the Tm was found to be 64.1 °C. Further, the folding enthalpy in data set [2] was -20.1 kcal/mol.

Consider GTGGTCGAAAGACATCAC ((((((....)))..))), for which the Tm in data set [1] is 34.2 °C. Moreover, the folding enthalpy in data set [2] was -14.3 kcal/mol.

Turning to GGACGCGAAAGCGCTCC ((((((....))).))), the Tm in data set [1] was 54.9 °C. Besides, the folding enthalpy in data set [2] was -20.5 kcal/mol.

Consider GATCTGGAGGCAGATC ((((((....)))))), for which the Tm in data set [1] is 48.1 °C. Further, the folding enthalpy in data set [2] was -31.1 kcal/mol.

On to GATAGTGAAAACTATC ((((((....)))))), for which the Tm in data set [1] stood at 48.4 °C. Besides, in data set [2], the folding enthalpy was -30.1 kcal/mol.

As to CGCCCGGAAACGGCGCG ((((((....))).))), the Tm in data set [1] was determined as 58.4 °C. For the same sequence, the folding enthalpy in data set [2] is -26.8 kcal/mol.

As for TCGGGGAAACCCGA (((((....))))), the Tm in data set [1] was 53.3 °C. Moreover, the folding enthalpy in data set [2] was -22.8 kcal/mol.

On to GATCGTCGCTACGATC ((((((....)))))), for which, in data set [1], the Tm came to 55 °C. Moreover, in data set [2], the folding enthalpy is -41.6 kcal/mol.

As for GTACAGGGAAACCTGTAC (((((((....))))))), the Tm in data set [1] came out at 59.4 °C. Moreover, the folding enthalpy in data set [2] is -40.3 kcal/mol.

For GGCGGTGGAAACGCTGCC (((.(.(....).).))), in data set [1], the Tm stood at 54.6 °C. Besides, the folding enthalpy in data set [2] was -21.9 kcal/mol.

GGTCAGGGAAACCTAACC (((.(((....))).))): the Tm in data set [1] is 33.6 °C. The folding enthalpy in data set [2] is -24.6 kcal/mol.

For the sequence GGAAGACGAAAGTCATCC (((.(((....))).))), the Tm in data set [1] is 48.7 °C. Besides, the folding enthalpy in data set [2] was -26 kcal/mol.

GATCACGCAGGTGATC ((((((....)))))): the Tm in data set [1] came to 64.2 °C. Also, the folding enthalpy in data set [2] was -39.6 kcal/mol.

With GATCAAGTACTTGATC ((((((....)))))), in data set [1], the Tm was 51.9 °C. Moreover, in data set [2], the folding enthalpy is -45.2 kcal/mol.

For the sequence GCCTAAGAAATTAGGC ((((((....)))))), the Tm in data set [1] came out at 52.5 °C. Also, in data set [2], the folding enthalpy is -28.8 kcal/mol.

In the case of GATCTCGGAGGAGATC ((((((....)))))), in data set [1], the Tm was 55.7 °C. The folding enthalpy in data set [2] is -44.4 kcal/mol.

With GATCTCGGAAACAAGATC (((((.(....).))))), the Tm in data set [1] stood at 29 °C. In addition, the folding enthalpy in data set [2] was -15 kcal/mol.

On to GTGTCCGGAAACGGGCAC (((.(((....))).))), for which, in data set [1], the Tm was found to be 62.4 °C. In addition, the folding enthalpy in data set [2] was -32.4 kcal/mol.

As to GATCTCGCAGAGATC ((((((...)))))), the Tm in data set [1] worked out at 68 °C. Besides, in data set [2], the folding enthalpy was -30.5 kcal/mol.

For GACAACGAAAGTTAAGTC ((((((....)))..))), the Tm in data set [1] is 33.2 °C. Further, in data set [2], the folding enthalpy is -14.7 kcal/mol.

Regarding GATCGAAAGCTCGATC ((((((....)))))), the Tm in data set [1] was 48.7 °C. Moreover, the folding enthalpy in data set [2] was -29.6 kcal/mol.

For the sequence GAGTTCGGAAACGGATTC ((.(.((....)).).)), the Tm in data set [1] came out at 27.3 °C. The folding enthalpy in data set [2] is -17.4 kcal/mol.

Regarding GACTACGAAAGTAGGTC ((((((....))).))), in data set [1], the Tm came to 48.7 °C. Besides, the folding enthalpy in data set [2] was -17.5 kcal/mol.

GCCTATACGAAAGTAGGC (((..(((....)))))): the Tm in data set [1] worked out at 48.3 °C. The folding enthalpy in data set [2] is -28.6 kcal/mol.

On to GGCAAGGGAAACCTCGCC (((.(((....))).))), for which, in data set [1], the Tm worked out at 47.1 °C. Moreover, the folding enthalpy in data set [2] was -32 kcal/mol.

GGCGTCGAAAGACTGGCC ((((((....)))..))): the Tm in data set [1] was 53.7 °C. Besides, the folding enthalpy in data set [2] is -34.6 kcal/mol.

On to GGTATTGCGAAAGCAACC (((..(((....)))))), for which the Tm in data set [1] worked out at 29.4 °C. For the same sequence, in data set [2], the folding enthalpy was -10 kcal/mol.

For the sequence GACTGCGGAAACGTAGTC ((((.((....)).)))), the Tm in data set [1] stood at 52.6 °C. Also, in data set [2], the folding enthalpy was -39.6 kcal/mol.

For GTCGAGCGAAAGCTGAC (((.(((....)))))), the Tm in data set [1] was determined as 57.7 °C. In addition, the folding enthalpy in data set [2] was -20 kcal/mol.

As for GAGCGGGGAAACCCGTTC ((.((((....)))).)), the Tm in data set [1] stood at 53 °C. For the same sequence, the folding enthalpy in data set [2] was -20.1 kcal/mol.

With GATCTTCAGCAAGATC ((((((....)))))), in data set [1], the Tm is 38.9 °C. For the same sequence, the folding enthalpy in data set [2] is -24.6 kcal/mol.

Take GCTATGCGAAAGCGAAGC (((..((....))..))): the Tm in data set [1] amounted to 44.2 °C. Further, the folding enthalpy in data set [2] was -16.4 kcal/mol.

Turning to GGCATAGGAAACTATACC ((.((((....)))).)), the Tm in data set [1] is 31.2 °C. The folding enthalpy in data set [2] was -18.6 kcal/mol.

With GCCAAGCGAAAGCCTCGC ((.(.((....)).).)), in data set [1], the Tm amounted to 23.1 °C. Besides, in data set [2], the folding enthalpy is -5.93 kcal/mol.

Regarding GCTCCCGAAAGGGCGAGC ((((((....)))..))), in data set [1], the Tm was 47.9 °C. Further, the folding enthalpy in data set [2] is -16.3 kcal/mol.

On to GCCTTGCGAAAGCTACGC ((.(.((....)).).)), for which, in data set [1], the Tm turned out to be 46.3 °C. Further, the folding enthalpy in data set [2] was -10.2 kcal/mol.

In the case of GACAACGAAAGTTGAGTC ((((((....)))..))), the Tm in data set [1] stood at 34.8 °C. The folding enthalpy in data set [2] was -11.2 kcal/mol.
